Tests used:
[1] = Therapeutic index, IC50 for human H9 cells to EC50 for HIV1 3B; assay type: cell-based; conditions: read-out: Ratio IC50/EC50
[2] = test system: Human immunodeficiency virus 1; experiment: Antiviral activity against HIV1 3B in human H9 cells assessed as inhibition of viral replication after 3 days by p24 antigen capture assay; assay type: functional, organism-based; conditions: Human immunodeficiency virus 1, 3B, H9, 72 h
Procedure, shortened: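 H9 lymphocytes (1 × 10^7 cells/ml) exposed to HIV-1 IIIB for 1 h at 37°, washed free of unadsorbed virus, resuspended at […] and mixed with an equal volume of compound dilution; 3 days at 37°. Infection read by p24 antigen capture, at four concentrations relative to infected untreated cultures; EC50 = concentration inhibiting replication by 50%.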

[3] = molecular target: Protein kinase C beta type (Homo sapiens, UniProt P05771); experiment: Inhibition of PKC beta2
Protein kinase C beta type, sequence (P05771 whole entry): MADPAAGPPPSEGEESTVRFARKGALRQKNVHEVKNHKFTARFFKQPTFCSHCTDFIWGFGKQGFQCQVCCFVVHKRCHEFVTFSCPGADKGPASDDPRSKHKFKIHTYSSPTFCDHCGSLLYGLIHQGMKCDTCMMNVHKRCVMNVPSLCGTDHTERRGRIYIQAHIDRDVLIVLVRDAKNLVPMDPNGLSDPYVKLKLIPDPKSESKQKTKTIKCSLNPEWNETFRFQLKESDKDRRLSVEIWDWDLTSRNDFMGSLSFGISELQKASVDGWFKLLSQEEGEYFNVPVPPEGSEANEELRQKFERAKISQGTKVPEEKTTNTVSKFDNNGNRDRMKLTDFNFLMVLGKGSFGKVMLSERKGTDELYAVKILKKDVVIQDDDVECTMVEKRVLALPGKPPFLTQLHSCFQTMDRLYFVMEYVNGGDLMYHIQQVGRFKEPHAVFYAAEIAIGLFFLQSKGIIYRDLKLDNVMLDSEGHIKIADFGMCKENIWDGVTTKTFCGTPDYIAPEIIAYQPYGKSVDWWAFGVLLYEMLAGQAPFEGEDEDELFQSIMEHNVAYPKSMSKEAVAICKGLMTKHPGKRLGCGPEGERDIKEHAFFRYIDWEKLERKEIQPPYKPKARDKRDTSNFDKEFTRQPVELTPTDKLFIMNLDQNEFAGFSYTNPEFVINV
Procedure, shortened: (§1)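 Purified PKC isoenzyme (20 ng) starts the reaction. Mix: phosphatidylserine 40 µg/ml/diacylglycerol 1.76 µg/ml vesicles, 20 mM HEPES pH 7.5, 10 mM MgCl2, 200 µg/ml histone substrate, 100 µM CaCl2, 47.5 µM EGTA, 20 µM [32P]ATP; compounds in DMSO. 10 min at 30°, stopped with cold TCA plus BSA, precipitate filtered and scintillation-counted.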

H9 = experiment: Cytotoxicity against human H9 cells after 3 days; assay type: cell-based; conditions: H9, 72 h
Procedure, shortened: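 Uninfected H9 lymphocytes cultured with an equal volume of compound dilution for 3 days at 37°. Cell density then counted; IC50 = concentration inhibiting lymphocyte growth by 50%.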

[4] = molecular target: T1, Protein kinase C epsilon type (Homo sapiens, UniProt Q02156); experiment: Inhibition of PKC epsilon; procedure, shortened: as §1
T1 sequence (Q02156 whole entry): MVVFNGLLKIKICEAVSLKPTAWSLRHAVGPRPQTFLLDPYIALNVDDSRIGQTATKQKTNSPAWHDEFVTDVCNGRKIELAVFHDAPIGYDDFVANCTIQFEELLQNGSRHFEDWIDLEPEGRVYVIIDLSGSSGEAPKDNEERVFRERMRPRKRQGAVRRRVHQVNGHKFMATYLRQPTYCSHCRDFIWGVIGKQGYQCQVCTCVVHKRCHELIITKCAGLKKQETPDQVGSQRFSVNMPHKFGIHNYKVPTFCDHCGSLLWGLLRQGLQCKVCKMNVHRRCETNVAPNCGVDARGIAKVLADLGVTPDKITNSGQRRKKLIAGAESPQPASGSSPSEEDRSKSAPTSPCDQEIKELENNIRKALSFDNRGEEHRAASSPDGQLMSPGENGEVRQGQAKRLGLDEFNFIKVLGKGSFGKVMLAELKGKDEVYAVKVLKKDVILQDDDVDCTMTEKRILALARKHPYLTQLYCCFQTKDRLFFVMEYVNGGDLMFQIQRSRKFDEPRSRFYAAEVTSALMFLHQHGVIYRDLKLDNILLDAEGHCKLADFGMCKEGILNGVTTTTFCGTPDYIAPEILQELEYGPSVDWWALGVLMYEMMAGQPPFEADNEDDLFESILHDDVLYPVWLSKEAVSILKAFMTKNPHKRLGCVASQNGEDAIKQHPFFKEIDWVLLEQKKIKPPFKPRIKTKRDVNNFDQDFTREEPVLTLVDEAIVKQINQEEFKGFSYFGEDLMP

[5] = molecular target: Protein kinase C delta type (Homo sapiens, UniProt Q05655); experiment: Inhibition of PKC delta; procedure, shortened: as §1
Protein kinase C delta type, sequence (Q05655 whole entry): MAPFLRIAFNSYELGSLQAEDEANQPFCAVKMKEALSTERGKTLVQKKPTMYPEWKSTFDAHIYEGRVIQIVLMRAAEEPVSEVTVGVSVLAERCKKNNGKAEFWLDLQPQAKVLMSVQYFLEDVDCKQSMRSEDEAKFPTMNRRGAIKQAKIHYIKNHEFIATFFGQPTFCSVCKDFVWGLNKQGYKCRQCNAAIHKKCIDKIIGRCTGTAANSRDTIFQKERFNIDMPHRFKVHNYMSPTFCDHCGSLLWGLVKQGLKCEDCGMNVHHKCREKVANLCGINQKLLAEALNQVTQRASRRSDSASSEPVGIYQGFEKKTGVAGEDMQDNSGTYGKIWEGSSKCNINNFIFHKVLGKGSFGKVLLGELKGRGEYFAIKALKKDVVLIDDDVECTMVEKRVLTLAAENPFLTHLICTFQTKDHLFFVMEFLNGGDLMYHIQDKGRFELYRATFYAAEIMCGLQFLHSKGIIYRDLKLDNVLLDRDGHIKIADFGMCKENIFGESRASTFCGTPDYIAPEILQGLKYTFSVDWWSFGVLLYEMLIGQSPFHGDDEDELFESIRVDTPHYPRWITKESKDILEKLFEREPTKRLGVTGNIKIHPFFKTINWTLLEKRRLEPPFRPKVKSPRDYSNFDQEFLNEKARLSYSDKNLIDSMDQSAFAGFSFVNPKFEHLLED

[6] = molecular target: Protein kinase C gamma type (Homo sapiens, UniProt P05129); experiment: Inhibition of PKC gamma; procedure, shortened: as §1

Structure (SMILES)	selectivity ratio [1]	EC50 [2]	IC50 [3]	IC50 (H9)	IC50 [4]	IC50 [5]	IC50 [6]
C=C(C)[C@@H]1CC[C@]2(C(=O)OCC(=O)OC)CC[C@]3(C)[C@H](CC[C@@H]4[C@@]5(C)CC[C@H](O)C(C)(C)[C@@H]5CC[C@]43C)[C@@H]12	1.5	17 µM	> 150 µM	26 µM	> 150 µM	–	–
Cc1cn([C@H]2C[C@H](N=[N+]=[N-])[C@@H](CO)O2)c(=O)[nH]c1=O [ZIDOVUDINE]	–	–	> 150 µM	–	> 150 µM	–	–
C=C(C)[C@@H]1CC[C@]2(C(=O)O)CC[C@]3(C)[C@H](CC[C@@H]4[C@@]5(C)CC[C@H](OC(=O)CCC(=O)O)C(C)(C)[C@@H]5CC[C@]43C)[C@@H]12	4	4 µM	> 150 µM	16 µM	> 150 µM	49 µM	–
CC(=O)[C@@H]1CC[C@]2(C(=O)O)CC[C@]3(C)[C@H](CC[C@@H]4[C@@]5(C)CC[C@H](O)C(C)(C)[C@@H]5CC[C@]43C)[C@@H]12 [PLATANIC ACID]	13	6.5 µM	> 150 µM	90 µM	> 150 µM	–	–
C=C(C)[C@@H]1CC[C@]2(CO)CC[C@]3(C)[C@H](CC[C@@H]4[C@@]5(C)CC[C@H](O)C(C)(C)[C@@H]5CC[C@]43C)[C@@H]12 [BETULIN]	1.9	23 µM	> 150 µM	45 µM	> 150 µM	–	–
C=C(C)[C@@H]1CC[C@]2(C(=O)O)CC[C@]3(C)[C@H](CC[C@@H]4[C@@]5(C)CC[C@H](O)C(C)(C)[C@@H]5CC[C@]43C)[C@@H]12 [BETULINIC ACID]	–	1.4 µM	> 150 µM	–	> 150 µM	–	–
C=C(C)[C@@H]1CC[C@]2(C(=O)O)CC[C@]3(C)[C@H](CC[C@@H]4[C@@]5(C)CC[C@H](OC(=O)/C=C/C)C(C)(C)[C@@H]5CC[C@]43C)[C@@H]12	2.5	19 µM	> 150 µM	48 µM	> 150 µM	–	–
CC(C)[C@@H]1CC[C@]2(C(=O)O)CC[C@]3(C)C(CCC4[C@@]5(C)CC[C@H](O)C(C)(C)C5CC[C@]43C)C12 (stereo partly drawn) [DIHYDROBETULINIC ACID]	14	0.9 µM	> 150 µM	–	> 150 µM	46 µM	–
C=C(C)[C@@H]1CC[C@]2(C(=O)O)CC[C@]3(C)[C@H](CC[C@@H]4[C@@]5(C)CC[C@H](OC(C)=O)C(C)(C)[C@@H]5CC[C@]43C)[C@@H]12	0.8	25 µM	> 150 µM	20 µM	> 150 µM	–	–
C=C(C)[C@@H]1CC[C@]2(C(=O)O)CC[C@]3(C)[C@H](CC[C@@H]4[C@@]5(C)CC[C@H](OS(=O)(=O)O)C(C)(C)[C@@H]5CC[C@]43C)[C@@H]12	1.7	20 µM	> 150 µM	35 µM	> 150 µM	–	37 µM
C=C(C)[C@@H]1CC[C@]2(C(=O)O)CC[C@]3(C)[C@H](CC[C@@H]4[C@@]5(C)CC[C@H](OC(=O)c6ccccc6)C(C)(C)[C@@H]5CC[C@]43C)[C@@H]12	1	15 µM	> 150 µM	15 µM	> 150 µM	–	74 µM
